This passage reports Ratio results from ChEMBL document CHEMBL3271961, “Dibenztroponeacetic and -propionic acids. Potent new antiinflammatory agents” (1977).

Molecules are shown by their SMILES.

The subject of assay [1] is Mus musculus. The assay can be described thus: Analgesic activity in po dosed mouse assessed as inhibition of phenylquinone-induced writhing measured up to 10 mins relative to aspirin. The assay is classed as functional. A digest of the protocol: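 Male mice, 18-20 g, dosed orally in aqueous vehicle at time zero. Writhing induced 20 min later by ip injection of 0.25 mL 0.02% phenylquinone, then counted over the next 10 min. Groups of usually 8-10 mice. Aspirin standard given at 16.5, 50 and 150 mg/kg. Relative potency determined graphically or by Finney's methods.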
Background: Writhing tests count abdominal constrictions after an irritant is injected.

Assay [2] concerns Rattus norvegicus. The assay can be described thus: Antiinflammatory activity in rat assessed as inhibition of carrageenan-induced paw edema administered into pad of right hind paw 1 hr before carrageenan challenge measured after 4 hrs relative to phenylbutazone. The assay is classed as functional. Conditions: in the assay text read “administered po” for “administered into pad of right hind paw”. A digest of the protocol: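 Female rats, 80-90 g, gavaged with test material in 1 mL aqueous vehicle. One hour later, 0.05 mL of 1% carrageenan in 0.9% NaCl injected into the right hind paw pad. Rats killed 4 h after dosing. Both hind paws weighed, and the percent weight increase of the inflamed paw calculated. Six rats per group. Phenylbutazone standard usually at 3.6, 11 and 33 mg/kg.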
On the technique in general: In the carrageenan paw model, swelling and tenderness develop within hours.

The test system of assay [3] is Rattus norvegicus. Description: Antiarthritic activity in po dosed rat assessed as inhibition of adjuvant-induced arthritis administered twice daily for 17 days measured on day 18 relative to indomethacin.
Assay [4] has as its system Rattus norvegicus. Description: Antiinflammatory activity in po dosed rat assessed as inhibition of carrageenan immersed cotton pellet-induced granuloma administered daily once for 7 days measured one day after last dose relative to indomethacin. Type of assay: functional. Summed up:
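Two 50-mg cotton pellets, soaked 24 h in 1% carrageenan, dried, then dipped in 1% penicillin G/1% streptomycin, implanted sc dorso-lumbar in 180-200 g rats (one sex per test). Daily oral dosing for 7 days. Next day, pellets with granulomas removed, dried 24 h at 100 °C, weighed. Usually nine rats/group. Indomethacin standard at 0.5, 1, 2, 4 mg/kg/day.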

On to `COC(=O)Cc1ccc2c(=O)c3ccccc3ccc2c1`, for which the Ratio is given as less than 1 in assay [1] and 3 in assay [2]. Take `CC(C(=O)[O-])c1ccc2c(=O)c3ccccc3ccc2c1.[Na+]` (stereo not drawn): the Ratio in assay [2] is given as 62. For `CC(C)(C(=O)O)c1ccc2c(=O)c3ccccc3ccc2c1`, the Ratio in assay [2] is 0.5.

Consider `C=C(C(=O)O)c1ccc2c(=O)c3ccccc3ccc2c1`, for which the Ratio turned out to be 1 in assay [1] and 4 in assay [2]. `COC(=O)C(C)c1ccc2c(=O)c3ccccc3ccc2c1` (stereo not drawn): the Ratio in assay [3] turned out to be 2; in assay [2], 15. With `O=C(O)Cc1ccc2c(=O)c3ccccc3ccc2c1`, the Ratio in assay [1] was found to be 2; in assay [4], 0.1; in assay [3] it was 0.1; in assay [2], 6. As to `CC(C(=O)O)c1ccc2c(=O)c3ccccc3ccc2c1` (racemic), the Ratio in assay [1] was determined as 12; in assay [2], 44. Regarding `CCC(C(=O)O)c1ccc2c(=O)c3ccccc3ccc2c1` (racemic), the Ratio turned out to be 2 in assay [1] and 7 in assay [2]. The matching figures for `COC(=O)C(C)c1ccc2c(=O)c3ccccc3ccc2c1` (racemic): 2 and 11.

As to `CC(C)CCOC(=O)C(C)c1ccc2c(=O)c3ccccc3ccc2c1` (racemic), the Ratio in assay [1] stood at 1.7; in assay [2], 6.

Consider `CCCCCCCCCCCCOC(=O)C(C)c1ccc2c(=O)c3ccccc3ccc2c1` (racemic), for which the Ratio in assay [1] is less than 0.5; in assay [2] it was 15. In the case of `CCCCCCCCCCCCCCCCCCCCOC(=O)C(C)c1ccc2c(=O)c3ccccc3ccc2c1` (racemic), the results for the Ratio in assay [1] and in assay [2] were less than 0.5 and “<=1”, respectively. For the molecule `CC(C(=O)OCCN(C)C)c1ccc2c(=O)c3ccccc3ccc2c1` (racemic), the Ratio is listed as 7 in assay [1] and 30 in assay [2].

On to `CCN(C)CCOC(=O)C(C)c1ccc2c(=O)c3ccccc3ccc2c1` (racemic), for which the values for the Ratio in assay [1] and in assay [2] were less than 2 and 20, respectively. For `CCN(CC)CCOC(=O)C(C)c1ccc2c(=O)c3ccccc3ccc2c1.Cl` (racemic) the same measures were 10 and 14. `CC(C(=O)OCCN1CCCCC1)c1ccc2c(=O)c3ccccc3ccc2c1` (racemic): the Ratio in assay [1] is listed as less than 2; in assay [2], 15. Turning to `CC(C(=O)OCCN1CCOCC1)c1ccc2c(=O)c3ccccc3ccc2c1.Cl` (racemic), the Ratio in assay [1] is reported as less than 1; in assay [2] it was 9. The matching figures for `CC(C(=O)OCCCCN(C)C)c1ccc2c(=O)c3ccccc3ccc2c1` (racemic): less than 3 and 7. Regarding `CC(O)(C(=O)O)c1ccc2c(=O)c3ccccc3ccc2c1` (racemic), the figures for the Ratio in assay [1] and in assay [2] were 1.5 and less than 0.5, respectively. With `CC(C(=O)O)c1ccc2c(=O)c3ccccc3ccc2c1` (single isomer, unassigned; (+)), the Ratio is 20 in assay [1] and 68 in assay [2]. For the molecule `CC(C(=O)OCCN(C)C)c1ccc2c(=O)c3ccccc3ccc2c1` (single isomer, unassigned; (+)), the Ratio in assay [2] is listed as 45. For `CC(C(=O)O)c1ccc2c(=O)c3ccccc3ccc2c1` (single isomer, unassigned; (-)), the Ratio in assay [1] and in assay [2] was 1.5 in each case.
